The source of these data is ChEMBL document CHEMBL4219197, “Synthesis, biological evaluation and SAR of naftopidil-based arylpiperazine derivatives” (Bioorg Med Chem Lett, 2018).

Where only a bound is given, the exact number is not on record here.

The subject of one test is PC-3. As to the kind of experiment: Cytotoxicity against human PC3 cells assessed as growth inhibition after 24 hrs by CCK8 assay. Type of test: functional, cell-based. Particulars: PC-3, 24 h. The method, boiled down: (§1)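 Cells (PC-3, LNCaP, DU145, normal prostate […] WPMY-1) exposed 24 h to escalating concentrations; viability by CCK-8 read-out as percent of control; IC50 derived.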
On the technique in general: Tetrazolium dyes change colour on reduction, which living cells bring about.

A further test concerns LNCaP. As to the kind of experiment: Cytotoxicity against human LNCAP cells assessed as growth inhibition after 24 hrs by CCK8 assay. It is filed as functional, cell-based. The method, boiled down: as §1
The next test deals with DU-145. Nature of the test: Cytotoxicity against human DU145 cells assessed as growth inhibition after 24 hrs by CCK8 assay. It is filed as functional, cell-based. The settings on record: DU-145, 24 h. The method, boiled down: as §1
Test [1] is described as follows: Cytotoxicity against human WPMY-1 cells assessed as growth inhibition after 24 hrs by CCK8 assay. The settings on record: WPMY-1, 24 h. Type of test: cell-based. The method, boiled down: as §1

By IC50 is commonly meant the point on the concentration scale where inhibition reaches its midpoint. Consider `FC(F)(F)c1ccccc1N1CCN(CCc2ccc(COc3ccc4c(c3)CCCC4)cc2)CC1`, for which the IC50 is over 50 µM with PC-3, 6.09 µM in the test with LNCaP, over 50 µM in the test on DU-145 and over 50 µM in test [1].

In the case of `CCOc1ccccc1N1CCN(CCc2ccc(COc3ccc4c(c3)CCCC4)cc2)CC1`, the 50% inhibitory concentration (IC50) with PC-3 was over 50 µM; in the test with LNCaP, 28 µM; with DU-145, over 50 µM; in test [1], over 50 µM.

As for `OC1(c2ccccc2)CCN(CCc2ccc(COc3ccc4c(c3)CCCC4)cc2)CC1`, the IC50 with PC-3 was over 50 µM; in the test on LNCaP it was 3.03 µM; in the test with DU-145, 3.38 µM; in test [1], 31.7 µM.

Regarding `COc1ccc(Cl)cc1N1CCN(CCc2ccc(COc3ccc4c(c3)CCCC4)cc2)CC1`, the IC50 with PC-3 is over 50 µM; in the test with LNCaP, over 50 µM; with DU-145, 25.1 µM; in test [1], 47 µM.

With `Brc1ccc(N2CCN(CCc3ccc(COc4ccc5c(c4)CCCC5)cc3)CC2)cc1`, the IC50 in the test with PC-3 is over 50 µM; with LNCaP, over 50 µM; in the test on DU-145 it was 21.1 µM; in test [1] it was over 50 µM.

For `COc1ccccc1N1CCN(CCc2ccc(COc3ccc4c(c3)CCCC4)cc2)CC1`, the half-maximal inhibitory concentration (IC50) in the test on PC-3 was over 50 µM; with LNCaP it was 3.62 µM; in the test with DU-145 it was 2.24 µM; in test [1], 28.1 µM.

As for `Fc1ccccc1N1CCN(CCc2ccc(COc3ccc4c(c3)CCCC4)cc2)CC1`, the concentration for half-maximal inhibition (IC50) was 27.3 µM with PC-3, 7.57 µM in the test on LNCaP, over 50 µM with DU-145 and over 50 µM in test [1].

For `Clc1cccc(N2CCN(CCc3ccc(COc4ccc5c(c4)CCCC5)cc3)CC2)c1Cl`, the IC50 was over 50 µM in the test on PC-3, 3.06 µM in the test with LNCaP, 23.1 µM in the test on DU-145 and over 50 µM in test [1].

`Cc1ccc(Cl)cc1N1CCN(CCc2ccc(COc3ccc4c(c3)CCCC4)cc2)CC1`: the 50% inhibitory concentration (IC50) was over 50 µM with PC-3, 7.81 µM in the test on LNCaP, over 50 µM in the test on DU-145 and over 50 µM in test [1].

As to `Fc1ccc(N2CCN(CCc3ccc(COc4ccc5c(c4)CCCC5)cc3)CC2)c(F)c1`, the IC50 in the test on PC-3 is over 50 µM; with LNCaP it was 4.4 µM; in the test on DU-145, over 50 µM; in test [1], over 50 µM.

On to `Cc1ccc(N2CCN(CCc3ccc(COc4ccc5c(c4)CCCC5)cc3)CC2)cc1`, for which the IC50 is over 50 µM with PC-3, over 50 µM in the test with LNCaP, 25.1 µM in the test with DU-145 and over 50 µM in test [1].

With `N#Cc1ccccc1N1CCN(CCc2ccc(COc3ccc4c(c3)CCCC4)cc2)CC1`, the IC50 with PC-3 was 32 µM; in the test with LNCaP, 1.99 µM; in the test with DU-145 it was 29.7 µM; in test [1], over 50 µM.

For the compound `Clc1ccc(N2CCN(CCc3ccc(COc4ccc5c(c4)CCCC5)cc3)CC2)cc1`, the half-inhibitory concentration (IC50) (with PC-3; with LNCaP; in the test with DU-145; in test [1]) was over 50 µM throughout.

For `FC(F)(F)c1ccc(N2CCN(CCc3ccc(COc4ccc5c(c4)CCCC5)cc3)CC2)cc1`, the IC50 (in the test with PC-3; in the test with LNCaP; in the test with DU-145; in test [1]) was over 50 µM throughout.

As to `COc1cccc(N2CCN(CCc3ccc(COc4ccc5c(c4)CCCC5)cc3)CC2)c1`, the IC50 with PC-3 came out at 2.84 µM; with LNCaP, 8.02 µM; in the test on DU-145, 28.1 µM; in test [1], 29.1 µM.

For `Clc1ccccc1N1CCN(CCc2ccc(COc3ccc4c(c3)CCCC4)cc2)CC1`, the IC50 is 31.3 µM in the test on PC-3, 4.68 µM with LNCaP, over 50 µM in the test with DU-145 and over 50 µM in test [1].

Turning to `CC(C)(C)NC(=O)[C@H]1CC[C@H]2[C@@H]3CC[C@H]4NC(=O)C=C[C@]4(C)[C@H]3CC[C@]12C` [FINASTERIDE], the concentration for half-maximal inhibition (IC50) in the test with PC-3 is 17.8 µM; in the test on LNCaP it was 14.5 µM; in the test with DU-145 it was 13.5 µM.

In the case of `COc1ccccc1N1CCN(CC(O)COc2cccc3ccccc23)CC1` (centres undefined) [NAFTOPIDIL], the IC50 is 42.1 µM in the test on PC-3 and over 50 µM in test [1].
